An excerpt weighted towards active compounds, which were near 2.3% of everything screened.
MT stabilizer = microtubule stabilization, imaging screen. HeLa tubulin immunostaining HCS, 24 h; share of cells brighter than vehicle mean+2SD. % tubulin-high responders, % at 10 µM. actives 0.83% (n = 200,000);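 active means plate Z-score above 3 for both tubulin-high and condensed-nucleus cell shares, with cell loss under 80%, at 10 µM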;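 further: anti alpha tubulin signal scored within the nucleus-defined area of each cell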
Ins promoter up = MIN6 insulin promoter up-regulation; MIN6 insulin promoter-GFP reporter, high-content imaging; hits give high values; actives 0.3% (n = 190,000); z-score at 5 µM;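 active means z-score above 3 at 5 µM with at least 500 cells counted in the well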
Autophagy mod = modulators of autophagy; AID 463193; actives 0.98% (n = 190,000); MEF GFP-LC3 puncta imaging; test concentration mostly 10 µM; calls only at 10 µM (by protocol);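 active means percentage of spot-positive cells more than 3 SD above its plate mean, without a fluorescence outlier flag or 80% toxicity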;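 further: spot-positive cell cutoff set from DMSO-treated cells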
bCat nuc transl = modulators of beta-catenin nuclear translocation | HeLa beta-catenin nuclear translocation, immunofluorescence imaging | nuclear translocation activity, % at 5 µM | actives 0.3% (n = 190,000) | AID 1665;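 active means nuclear translocation activity above 50% at 5 µM, with a well cell count of 50 or more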;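 further: per-cell ratio of nuclear to cytoplasmic median beta-catenin stain intensity; plate controls were DMSO negative control for no effect and GSK-3 inhibitor IX positive control for full effect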
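Test system: human HeLa cell line; Doses: 5 µM primary, 0.02–20 µM confirmation; Incubation: 24 h compound exposure, 37°C; Detection: beta-catenin immunofluorescence imaging with DAPI; Read-out: beta-catenin nuclear/cytoplasmic ratio, % activation.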
Dynein cargo inh = dynein cargo transport inhibition | 3617.4 mouse cells, GR-EGFP nuclear translocation imaging; test concentration mostly 20 µM; stimulated with dexamethasone, 1 µM; hits give low values | z-score, hits read low | actives 0.47% (n = 220,000) | AID 1381;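 active means plate z-score of nuclear minus cytoplasmic receptor signal below a set negative limit, without overly bright fluorescence or cell loss, cut at about -3.5 in these data, passing the limit was not always enough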;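 further: z-score of nuclear minus cytoplasmic ring GR-EGFP intensity difference per well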
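Buffer or medium: Induction medium lacking tetracycline, stripped serum | Also added: Dexamethasone agonist, 1.0 µM final, for 30 min | Timing: 48 h induction, 1 h compound, 30 min dex at 37 °C | Detection: Formaldehyde fixation, Hoechst nuclear stain, 10x automated fluorescence imaging | Measure: Nuclear versus cytoplasmic GR-EGFP signal, averaged per well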
The depositor's hits bear a star; i = inactive; x = no result given; + = active, no number.

SMILES | MT stabilizer | Ins promoter up | Autophagy mod | bCat nuc transl | Dynein cargo inh
COCCn1c(-c2ccc(Br)cc2)csc1=Nc1cccnc1 | 1.5 | -0.34 | i | -0.8 | -0.89
O=S(=O)(c1ccc(F)cc1)N1CCCN(c2nccc(C(F)(F)F)n2)CC1 | x | -0.81 | x | 2.1 | -1.01
CN1CCN(S(=O)(=O)c2cc([N+](=O)[O-])ccc2N/N=C/c2ccc(Cl)cc2)CC1 | 1.8 | 0.29 | i | -1.2 | 0.739
CSc1nc(N)nc(SCC(=O)c2ccccc2)c1C#N | 2.3 | -0.83 | + | -0.5 | 3.16
CC(=O)NCCC(=O)NCc1ccc(F)cc1 | 2.7 | x | i | x | -0.108
COc1ccc(CCNC(=O)CN(CCc2ccccc2)S(C)(=O)=O)cc1OC | 2.5 | -0.12 | i | -2.6 | -0.244
CN(C(=O)COC(=O)c1ccc(=O)n(Cc2ccccc2)n1)c1ccccc1 | 2.1 | 1.71 | i | -3.1 | 0.123
CC(=O)N(Cc1ccccc1)c1ccccc1C(=O)O | x | 0.21 | x | 0.2 | -0.642
CCOC(=O)CSC1=C(C#N)C(c2ccc(C)s2)CC(=O)N1 (centres undefined) | 30.8* | -3.15 | i | 43.1 | 0.106
CC(=O)N1CCN(Cc2nc3cc(NC(=O)c4ccccc4)ccc3n2C)CC1 | 2.4 | 3.37* | i | -1.0 | -0.569
Nc1nonc1-c1nc2ccccc2n1Cc1ccccc1 | 3.2 | 0.13 | + | x | 0.785
CCOC(=O)C(C)Sc1nc(-c2cccs2)ccc1C#N (centres undefined) | 43.7* | 0.12 | i | 0.7 | -0.713
NC(N)=N/N=C/c1ccc(Br)cc1 | 23.6* | -0.09 | i | 112.7* | -0.132
O=C1c2ccc(Oc3cccc([N+](=O)[O-])c3)cc2C(=O)N1c1ccccn1 | 3.1 | 0.46 | i | -0.6 | -0.464
CC(C)C(C)(C#N)NC(=O)CSc1nnc(C(F)(F)F)n1C (centres undefined) | 2.9 | 3.02* | i | -1.4 | 0.00711
Cn1c(CNC(=O)c2ccc(F)cc2)nc2ccccc21 | 2.3 | 0.37 | i | -0.8 | -0.58
CCOC(=O)c1[nH]c(C)c(C(=O)c2ccc(C)cc2)c1C | 44.0* | -0.76 | i | x | 0.462
CC1(C)Cc2nc3sc4c(SCC(=O)NCc5ccccc5)ncnc4c3cc2CO1 | 35.1* | -2.14 | + | x | -0.0125
Cc1cccc(CN2C(=O)c3ccccc3Sc3ccc(C(=O)NCCN4CCOCC4)cc32)c1 | 2.8 | 0.23 | i | 1.9 | -0.0988
CCCCNC(=S)N(C)/N=C/c1c(F)c(F)c(F)c(F)c1F | 7.7 | -0.06 | i | x | 1.19
Cc1nnsc1-c1onc(C)c1C(=O)O/N=C/c1ccc(Cl)cc1 | x | x | x | -3.0 | -0.984
Cn1cccc1/C=C1\CC(C(C)(C)C)C/C(=C\c2cccn2C)C1=O (centres undefined) | 1.4 | x | + | -6.6 | -0.82
OC(CNCCc1ccccc1)COc1ccc(OCC(O)CNCCc2ccccc2)cc1 (centres undefined) | x | -0.23 | x | 14.4 | 5.19
N#Cc1ccc(-c2ccco2)nc1SCC(=O)c1ccc(Cl)cc1 | 4.3 | x | + | -3.1 | -1.45
CCCN1CCN(C(=O)Cn2c(=O)oc3cc(S(=O)(=O)NCc4ccccc4)ccc32)CC1 | 1.6 | -1.34 | i | -0.5 | -1.28
SMILES | MT stabilizer | Ins promoter up | Autophagy mod | bCat nuc transl | Dynein cargo inh
CCN(CC)c1ccc(/C=C(\C#N)c2ccccn2)cc1 | 21.5* | -0.24 | i | x | 0.97
Cc1nn(-c2ccc(F)cc2)c(C)c1NS(=O)(=O)c1ccc2ccccc2c1 | 25.7* | -0.6 | i | -0.7 | -0.951
Nc1cc(=O)[nH]c(SCC(=O)Nc2cc([N+](=O)[O-])ccc2Cl)n1 | 2.3 | 0.7 | i | -0.2 | 1.16
CCN1CCN(c2cc(C)c3cc(NC(=O)c4ccc(OC)c(OC)c4)ccc3n2)CC1 | 8.4 | -0.68 | + | x | -0.659
O=C(NCc1ccc(F)cc1)C1CCCN(S(=O)(=O)c2cccnc2)C1 (centres undefined) | 1.5 | 3.46* | i | -2.1 | -0.266
CCOC(=O)CN1CC23C=CC(O2)C(C(=O)Nc2ccc(OC)cc2OC)C3C1=O (centres undefined) | 6.6 | x | x | -0.5 | -0.468
COc1cnc(SCc2c(Cl)cccc2Cl)nc1Cl | 1.0 | x | + | x | 0.801
NC(=O)COC(=O)c1ccccc1OCc1ccccc1Cl | 3.8 | 0.05 | i | -3.7 | 0.601
N#C/C(=C/c1ccc(N2CCCCCC2)o1)c1cccc(F)c1 | 2.0 | x | + | -0.5 | -2.68
O=C(Nc1ccccc1)C1=C(O)CC(c2ccco2)CC1=Nc1ccccc1 (centres undefined) | 8.2 | x | i | x | -0.255
Cn1nc(-c2ccc(Cl)cc2)nc2c(=O)n(C)c(=O)nc1-2 | 15.4* | -0.4 | i | -0.7 | -2.98

Compound activity (PubChem BioAssay)
